CHRM5 PAM: CHRM5 positive allosteric modulation | P08912 | AID 624038 | 0.3% of 360,000 active | activation, % at 3 µM | CHO-K1 hM5, Fluo-8 calcium, ACh EC20 PAM; 0% = ACh EC20, 100% = ACh EC100;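 active = activation above the run cutoff, the mean activation of all test compounds plus 3 SD, cut at about 18% in these data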
Target sequence (P08912 whole entry, looked up): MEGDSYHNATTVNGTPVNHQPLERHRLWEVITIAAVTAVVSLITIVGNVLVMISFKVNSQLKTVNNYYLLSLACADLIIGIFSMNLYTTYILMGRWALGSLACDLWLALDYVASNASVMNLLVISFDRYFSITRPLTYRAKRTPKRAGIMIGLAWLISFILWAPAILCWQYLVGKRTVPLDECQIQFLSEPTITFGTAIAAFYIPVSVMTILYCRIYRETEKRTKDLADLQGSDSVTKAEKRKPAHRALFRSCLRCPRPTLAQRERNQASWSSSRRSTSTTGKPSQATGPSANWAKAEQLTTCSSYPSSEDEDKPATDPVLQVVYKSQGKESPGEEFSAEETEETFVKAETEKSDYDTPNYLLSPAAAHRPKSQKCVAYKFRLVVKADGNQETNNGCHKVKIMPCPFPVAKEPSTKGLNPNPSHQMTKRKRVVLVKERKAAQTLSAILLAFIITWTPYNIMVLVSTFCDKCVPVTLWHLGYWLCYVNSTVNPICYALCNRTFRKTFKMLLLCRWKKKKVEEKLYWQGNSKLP
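Test system: CHO-K1 hM5 cells / Doses: single-point, 3 µM nominal / Times: Post-acetylcholine fluorescence recording 140 s / Technique: Fluo-8 calcium fluorescence / Measure: Max/basal fluorescence ratio as % of EC20–EC100 ACh window / Benchmarks: low control EC20 acetylcholine (0%), high control EC100 acetylcholine (100%) / Replicates: one well per compound, no replicates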
CHO-K1 Ca antag: counter-screen for M1 antagonists: effect in parental CHO-K1 cells. ATP-induced calcium, Fluo-8 fluorescence. inhibition, % at 3 µM. 0.6% of 360,000 active;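 active = inhibition above a per-plate cutoff, the plate's mean sample inhibition plus 3 SD, cut at about 24% in these data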;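 note: 0% = DMSO plus EC80 ATP and 100% = DMSO alone without ATP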
M5 ag: CHRM5 agonism in calcium assay | P08912 | 0.19% of 360,000 active | CHO-K1 hM5 cells, Fluo-8 calcium fluorescence; 0% DMSO wells, 100% maximal acetylcholine response | activation, % at 3 µM;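 active = activation above the run's mean over test compounds plus 3 SD, cut at about 23% in these data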;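 note: signal is peak over basal fluorescence ratio across the kinetic read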
CHO-K1 Ca PAM: M1 PAM counterscreen hit in parental CHO-K1 cells. ATP EC20, Fluo-8 calcium fluorescence; 0% at ATP EC20, 100% at ATP max. activation, % at 3 µM. 0.02% of 360,000 active. AID 602247;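 active = activation above the run cutoff, the mean activation of all test compounds plus 3 SD, cut at about 40% in these data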;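 note: peak over basal fluorescence ratio in a 140 s read after ATP addition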
CHO-K1 Ca ag: counter-screen for M1 agonists: effect in parental CHO-K1 cells; 0.48% of 360,000 active; activation, % at 3 µM; Fluo-8 calcium fluorescence; scaled to maximal ATP response, vehicle zero; in the data active = activation above about 15%;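 note: untransfected CHO-K1 host cells lacking M1 receptor as counterscreen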
M5 antag: blocks acetylcholine activation of human M5 receptor. 0.59% of 360,000 active. CHO-hM5 cells, Fluo-8 calcium fluorescence, ACh EC80. P08912. inhibition, % at 3 µM;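 active = inhibition above a per-plate cutoff, the mean of that plate's test compounds plus 3 SD, cut at about 27% in these data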;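 note: 0% = acetylcholine EC80 with DMSO and 100% = DMSO without agonist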
* marks the source's active call; other numbers are inactive results; ! = repeats disagree. Shown are actives, neighbours in structure and some others; about 1.7% of the full set was active somewhere.

SMILES	CHRM5 PAM	CHO-K1 Ca antag	M5 ag	CHO-K1 Ca PAM	CHO-K1 Ca ag	M5 antag
CCOC(=O)CNC(=S)N(CCCN1CCCC1)Cc1cccs1	-11.3	10.9	-3.5	-10.7	4.3	7.6
Cc1c(C(C)C)c(=O)n(-c2ccc(S(=O)(=O)N3CCOCC3)cc2)n1C	-2.1	-11.0	-1.9	5.7	0.8	-5.2
Cc1ccc(N(Cc2ccccc2)C(=O)c2ccc(Cl)c(S(=O)(=O)N3CCOCC3)c2)cc1	-20.8	5.9	-3.5	-13.6	0.7	8.5
Cc1ccc(C(C)C)c(OCCN(C)C)c1	-53.0	-18.2	-13.2	3.2	0.7	24.3
N#Cc1ncc(Cc2ccccc2)nc1C#N	-2.9	0.0	-2.2	9.7	0.6	5.4
CCOc1ccc(S(=O)(=O)Nc2nc3ccccc3nc2-n2ccc(=NC(=O)c3ccccc3C)cc2)cc1	-17.5	25.4*	30.1*	-4.2	23.9*	39.9*
O=C(c1ccc(F)cc1Cl)N(Cc1ccco1)C1CCS(=O)(=O)C1 (stereo unspecified)	5.0	-8.3	1.4	6.2	0.7	3.7
CN(C(=O)CSc1nc2ccccc2c(=O)n1-c1ccc(F)cc1)C1CCS(=O)(=O)C1 (stereo unspecified)	3.0	7.6	-0.5	15.4	0.1	1.7
COc1cccc(C(=O)NCCNC(=O)c2ccc(C)nc2)c1	-2.7	-10.6	-2.2	13.2	0.1	10.3
Cc1c(C(c2ccc(O)cc2)c2c(C)n(C)n(-c3ccccc3)c2=O)c(=O)n(-c2ccccc2)n1C	-13.4	0.6	0.8	-4.2	3.6	30.7*
CC(=O)NCC(=O)NC1CCCc2c1cnn2-c1ccc(C(C)(C)C)cc1 (stereo unspecified)	0.3	2.8	-6.1	8.2	1.4	6.7
O=C(NCc1ccccc1)c1ccc(CS(=O)(=O)c2ccccc2)o1	21.9*	-4.2	-1.1	-10.5	0.5	-12.1
CCOC(=O)C1CCCN(S(=O)(=O)c2ccc(S(=O)(=O)N(CC)CC)cc2)C1 (stereo unspecified)	-27.7	18.4	-2.3	1.1	13.0	33.0*
Cc1cc(C)c(S(=O)(=O)Nc2ccccc2-c2ccccc2)c(C)c1	-3.6	-22.0	-7.2	44.2*	0.5	8.6
Cc1cc(N2Cc3ccccc3C2)ccc1C=O	-5.2	-5.6	14.8	8.2	-0.2	38.5*
Cc1ccccc1OCCn1cc(C(=S)N2CCCC2)c2ccccc21	-15.2	-8.0	-6.1	30.1	0.2	-8.7
CN(C)c1ccc(C=NN2C(=O)CSC2=S)c(Cl)c1	-11.4	8.8	25.8*	-3.2	9.8	24.1
O=C(NCC1COc2ccccc2O1)c1c[nH]c2ccc(S(=O)(=O)N3CCOCC3)cc2c1=O (stereo unspecified)	6.4	-21.5	-0.4	20.0	0.8	-0.3
COc1ccc(Nc2cc3n(c(=O)n2)CCc2cc(OC)c(OC)cc2-3)c(C)c1	-0.4	-10.3	-6.5	0.2	0.8	5.3
COc1ccccc1NC(=O)CSc1nc(O)c(Cc2ccccc2)c(=O)[nH]1	2.0	3.1	0.0	4.1	0.2	-0.5
CN(Cc1ccccc1)S(=O)(=O)c1ccc(OCC(=O)N2CCOCC2)cc1	-3.1	-15.5	3.9	6.3	2.5	-5.9
Cc1occc1C(=O)NCCc1ccc(Cl)cc1	-1.7	-1.8	-2.4	22.3	0.3	1.8
COCCn1c2nc(=O)n(-c3ccccc3)c(=O)c-2nc2ccccc21	-6.0	9.7	28.4*	7.6	72.7*	7.6
O=C1CC(NNc2nc3ccccc3s2)C(=O)N1c1ccccc1 (stereo unspecified)	-10.4	-1.7	1.1	9.6	3.0	0.4
C/C(CC(=O)Nc1ccccc1Br)=N\NC(=O)C(=O)N1CCCC1	60.7*	1.0	-6.0	-23.8	-0.5	2.1
SMILES	CHRM5 PAM	CHO-K1 Ca antag	M5 ag	CHO-K1 Ca PAM	CHO-K1 Ca ag	M5 antag
Cc1cc(C(=O)NC2CCCc3c2cnn3-c2ccc(C(C)(C)C)cc2)nn1C (stereo unspecified)	-15.6	24.9*	-0.6	-9.5	11.9	35.4*
COc1cc(/C=C2/C(=O)NN(c3ccc(Cl)cc3)C2=O)cc(Br)c1O	19.7*	4.1	6.3	5.7	0.2	-3.5
COC(=O)c1cc(OC)c(OC)cc1NC(=S)N1CCCC1	-3.8	-4.4	-1.0	6.3	1.3	1.4
COc1cccc(C(=O)NNC(=O)C(=O)Nc2ccc(C)c(Cl)c2)c1	6.2	8.8	-1.3	4.2	8.8	4.2
O=C(c1ccc(S(=O)(=O)Nc2ccc(F)cc2)cc1)N1CCN(c2ccccn2)CC1	-31.8	9.6	20.9	-12.1	16.7*	19.6
O=C(NCc1ccccc1Cl)[C@H]1CCCN1C(=O)[C@H]1CCCN1C(=O)c1cccc2ccccc12	-6.5	-0.3	2.6	2.5	16.1*	6.8
O=C(NC1CCCCCC1)c1cccc(N2CCCC2=O)c1	4.5	32.1*	0.2	-6.5	-0.1	0.8
CCOc1ccc(S(=O)(=O)N2CCCC(C(=O)N3CCN(c4ccccc4)CC3)C2)cc1 (stereo unspecified)	-6.7	-16.4	-1.0	15.0	8.3	-3.1
OC[C@H]1O[C@@H](n2cnc3c(NCc4ccco4)ncnc32)[C@H](O)[C@@H]1O	-17.0	-4.3	45.0*	4.5	-0.4	6.3
O=C(Nc1nnc(S(=O)(=O)N2CCCC2)s1)c1ccccc1F	-7.2	0.4	2.1	0.2	0.3	2.0
COc1ccc(C)cc1NC(=O)C1CCCN(S(=O)(=O)c2cccs2)C1 (stereo unspecified)	4.5	-0.9	-2.3	-2.8	10.2	-4.0
N#Cc1ccc(NC(=O)Nc2ccc(Cl)cc2)cc1	-25.6	25.7*	6.7	7.5	13.6	17.4
COc1cccc(N(C(=O)c2ccco2)C(C(=O)NC2CCCC2)c2cccnc2)c1 (stereo unspecified)	-3.8	24.0*	1.9	-7.5	0.0	-0.6
CCN(CC)CCCOC(=O)C1(c2ccccc2)CCCC1	-16.2	-3.3	-11.5	1.2	0.9	99.5*
COc1ccc(CCN(C)Cc2c(O)ccc3cc(Br)ccc23)cc1OC	-1.6	-10.2	-0.6	7.8	3.0	5.5
CCOc1ccccc1C(=O)OCC(=O)NCCNC(=O)COC(=O)c1ccccc1OCC	37.7*	-7.4	2.2	21.3	1.1	21.1
COCCN(C(=O)Cc1coc2cc(C)c(C)cc12)c1c(N)n(Cc2ccccc2)c(=O)[nH]c1=O	-32.2	-4.6	-9.5	-8.7	0.4	100.4*
CCC1(c2ccc(F)cc2)NC(=O)N(CC(=O)Nc2ccc(N3CCCCC3)cc2)C1=O (stereo unspecified)	6.4	7.4	26.9*	10.7	10.5	5.0
